# From ChEMBL document CHEMBL4354849, “[1,2,5]Oxadiazolo[3,4-b]pyrazine-5,6-diamine Derivatives as Mitochondrial Uncouplers for the Potential Treatment of Nonalcoholic Steatohepatitis” (J Med Chem, 2020)
# Activity calls are given as the source filed them. No cut-off for these calls is given here.
# Experiments:
# [1] = tested on: Mus musculus; assay: Improvement in liver fibrosis in Stelic C57BL/6 mouse model of streptozotocin-induced NASH assessed as improvement in inflammation score at 25 mg/kg/day, po administered in high-fat diet for 21 days; format: functional, organism-based
# Summary of the method: (§1)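 STAM NASH model: male C57BL/6 mice got 200 µg streptozotocin subcutaneously at day 2 of life, then high-fat diet from 4 weeks. At 6 weeks they were randomized, 8 per group. Drug was mixed into the high-fat diet at 25 mg/kg/d for 21 days. Killed at 9 weeks by cardiac puncture under isoflurane. Food intake was measured per cage of 4 every 3–4 days.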
# [2] = tested on: Mus musculus; assay: Improvement in liver fibrosis in Stelic C57BL/6 mouse model of streptozotocin-induced NASH assessed as effect on liver Cd146 mRNA expression at 25 mg/kg/day, po administered in high-fat diet for 21 days; format: functional, organism-based
# [3] = tested on: Mus musculus; assay: Improvement in liver fibrosis in Stelic C57BL/6 mouse model of streptozotocin-induced NASH assessed as effect on liver Gfap mRNA expression at 25 mg/kg/day, po administered in high-fat diet for 21 days; format: functional, organism-based
# [4] = tested on: Mus musculus; assay: Improvement in liver fibrosis in Stelic C57BL/6 mouse model of streptozotocin-induced NASH assessed as effect on liver Gfap mRNA expression at 25 mg/kg/day, po for 21 days
# [5] = tested on: Mus musculus; assay: Induction of hyperglycemia in Stelic C57BL/6 mouse model of streptozotocin-induced NASH at 25 mg/kg/day, po administered in high-fat diet for 21 days; format: organism-based; details: in vivo, 504 h; summary of the method: as §1
# [6] = Drug level in C57BL/6J mouse white adipose tissue at 50 mg/kg, po measured after 1 hr by LC-MS analysis; format: ADME, organism-based; details: read-out: Drug uptake
# Summary of the method: (§2)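 Male C57BL/6 mice, 12 weeks old, chow-fed, given a single 50 mg/kg oral gavage bolus in 90% methylcellulose/2% Tween80/8% DMSO. Killed by cervical dislocation at 1 h. Tissues were rinsed, snap-frozen, powdered and homogenized, then extracted into 90% acetonitrile/10% methanol. Quantified by LC-MS/MS against standards spiked into vehicle-treated tissue, normalized to tissue weight. n=3.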
# [7] = tested on: Mus musculus; assay: Effect on food intake in Stelic C57BL/6 mouse model of streptozotocin-induced NASH assessed as reduction in food intake at 25 mg/kg/day, po administered in high-fat diet for 21 days; format: ADME, organism-based; details: in vivo, 504 h; summary of the method: as §1
# [8] = tested on: Mus musculus; assay: Improvement in liver fibrosis in Stelic C57BL/6 mouse model of streptozotocin-induced NASH assessed as effect on liver Timp1 mRNA expression at 25 mg/kg/day, po administered in high-fat diet for 21 days; format: functional, organism-based
# [9] = tested on: Mus musculus; assay: Effect on ballooning in Stelic C57BL/6 mouse model of streptozotocin-induced NASH at 25 mg/kg/day, po administered in high-fat diet for 21 days; format: ADME, organism-based; details: in vivo, 504 h; summary of the method: as §1
# [10] = tested on: Mus musculus; assay: Improvement in liver fibrosis in Stelic C57BL/6 mouse model of streptozotocin-induced NASH assessed as effect on serum ALT level at 25 mg/kg/day, po administered in high-fat diet for 21 days; format: functional, organism-based; summary of the method: as §1
# [11] = Drug level in C57BL/6J mouse quadricep muscle at 50 mg/kg, po measured after 1 hr by LC-MS analysis; format: ADME, organism-based, Quadriceps femoris; details: read-out: Drug uptake; summary of the method: as §2
# [12] = tested on: Mus musculus; assay: Induction of energetic stress in Stelic C57BL/6 mouse model of streptozotocin-induced NASH assessed as effect on AMPK-dependent ACC activity at 25 mg/kg/day, po administered in high-fat diet for 21 days by Western blot analysis; format: organism-based; details: in vivo, 504 h
# [13] = tested on: Mus musculus; assay: Improvement in liver fibrosis in Stelic C57BL/6 mouse model of streptozotocin-induced NASH assessed as decrease in liver triglyceride content at 25 mg/kg/day, po administered in high-fat diet for 21 days; format: functional, organism-based; summary of the method: as §1
# [14] = Drug level in C57BL/6J mouse brain at 50 mg/kg, po measured after 1 hr by LC-MS analysis; format: ADME, organism-based; details: read-out: Drug uptake; summary of the method: as §2
# [15] = tested on: Mus musculus; assay: Improvement in liver fibrosis in Stelic C57BL/6 mouse model of streptozotocin-induced NASH assessed as effect on liver Col1a1 mRNA expression at 25 mg/kg/day, po administered in high-fat diet for 21 days; format: functional, organism-based
# [16] = tested on: Mus musculus; assay: Improvement in liver fibrosis in Stelic C57BL/6 mouse model of streptozotocin-induced NASH assessed as effect on liver Tgfb1 mRNA expression at 25 mg/kg/day, po administered in high-fat diet for 21 days; format: functional, organism-based
# [17] = tested on: Mus musculus; assay: Improvement in liver fibrosis in Stelic C57BL/6 mouse model of streptozotocin-induced NASH assessed as liver fibrosis score at 25 mg/kg/day, po administered in high-fat diet for 21 days by Picrosirius ed staining based assay (reference value: 0.91 +/- 0.25); format: functional; summary of the method: as §1
# [18] = tested on: Mus musculus; assay: Improvement in liver fibrosis in Stelic C57BL/6 mouse model of streptozotocin-induced NASH assessed as effect on liver Cd146 mRNA expression at 25 mg/kg/day, po for 21 days
# [19] = Drug level in C57BL/6J mouse heart at 50 mg/kg, po measured after 1 hr by LC-MS analysis; format: ADME, organism-based; details: read-out: Drug uptake; summary of the method: as §2
# [20] = tested on: Mus musculus; assay: Effect on core body temperature in C57BL/6J mouse at 25 to 100 mg/kg, po measured 1 to 24 hrs post dose by rectal probe thermometer based assay; format: ADME, organism-based; details: in vivo
# Summary of the method: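 Male C57BL/6 mice, 11 weeks old, given single oral gavage doses of 25, 50 or 100 mg/kg, or vehicle (90% methylcellulose/2% Tween80/8% DMSO). Core temperature was read by rectal probe thermometer at 1, 2, 4 and 24 h after dosing. n=5–6 per group.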
# [21] = Drug level in C57BL/6J mouse liver at 50 mg/kg, po measured after 1 hr by LC-MS analysis; format: ADME, organism-based; details: read-out: Drug uptake; summary of the method: as §2
# [22] = Drug level in C57BL/6J mouse kidney at 50 mg/kg, po measured after 1 hr by LC-MS analysis; format: ADME, organism-based; details: read-out: Drug uptake; summary of the method: as §2
# [23] = Induction of mitochondrial uncoupling in rat L6 cells assessed as oxygen consumption rate measured over 90 mins by oxygen consumption rate by seahorse assay; format: mitochondria, Mitochondria
# [24] = tested on: Mus musculus; assay: Improvement in liver fibrosis in Stelic C57BL/6 mouse model of streptozotocin-induced NASH assessed as improvement in pathologist derived steatosis score at 25 mg/kg/day, po administered in high-fat diet for 21 days; format: functional, organism-based; summary of the method: as §1
# [25] = tested on: Mus musculus; assay: Improvement in liver fibrosis in Stelic C57BL/6 mouse model of streptozotocin-induced NASH assessed as reduction in plasma triglyceride at 25 mg/kg/day, po administered in high-fat diet for 21 days; format: functional, organism-based; summary of the method: as §1
# [26] = tested on: Mus musculus; assay: Induction of energetic stress in Stelic C57BL/6 mouse model of streptozotocin-induced NASH assessed as effect on AMPK activity at 25 mg/kg/day, po administered in high-fat diet for 21 days by Western blot analysis; format: organism-based; details: in vivo, 504 h
# [27] = tested on: Mus musculus; assay: Improvement in liver fibrosis in Stelic C57BL/6 mouse model of streptozotocin-induced NASH assessed as effect on plasma AST level at 25 mg/kg/day, po administered in high-fat diet for 21 days; format: functional, organism-based; summary of the method: as §1
# [28] = tested on: Mus musculus; assay: Improvement in liver fibrosis in Stelic C57BL/6 mouse model of streptozotocin-induced NASH assessed as effect on liver alphaSMA mRNA expression at 25 mg/kg/day, po administered in high-fat diet for 21 days; format: functional, organism-based
# [29] = tested on: Mus musculus; assay: Improvement in liver fibrosis in Stelic C57BL/6 mouse model of streptozotocin-induced NASH assessed as increase in plasma cholesterol at 25 mg/kg/day, po administered in high-fat diet for 21 days; format: functional, organism-based; summary of the method: as §1
# [30] = tested on: Mus musculus; assay: Improvement in liver fibrosis in Stelic C57BL/6 mouse model of streptozotocin-induced NASH assessed as NAS score at 25 mg/kg/day, po administered in high-fat diet for 21 days (reference value: 4.6 +/- 0.7); format: functional; summary of the method: as §1
# [31] = tested on: Mus musculus; assay: Improvement in liver fibrosis in Stelic C57BL/6 mouse model of streptozotocin-induced NASH assessed as effect on liver MMP2 mRNA expression at 25 mg/kg/day, po administered in high-fat diet for 21 days; format: functional, organism-based
structure (smiles),measurement,setting,value
Fc1cccc(Nc2nc3nonc3nc2Nc2ccccc2F)c1,Activity,[1],Active
same,Activity,[2],inactive
same,Activity,[3],inactive
same,Activity,[4],inactive
same,Activity,[5],Non-Toxic
same,concentration at 1 h,[6],2850 nM
same,Activity,[7],Non-Toxic
same,Activity,[8],inactive
same,Activity,[9],Non-Toxic
same,Activity,[10],Active
same,concentration at 1 h,[11],260 nM
same,Activity,[12],Non-Toxic
same,Activity,[13],Active
same,concentration at 1 h,[14],850 nM
same,Activity,[15],inactive
same,Activity,[16],inactive
same,Activity,[17],0.49
same,Activity,[18],inactive
same,concentration at 1 h,[19],2090 nM
same,Activity,[20],Non-Toxic
same,concentration at 1 h,[21],13400 nM
same,concentration at 1 h,[22],4830 nM
same,EC50,[23],190 nM
same,Activity,[24],inactive
same,Activity,[25],inactive
same,Activity,[26],Non-Toxic
same,Activity,[27],inactive
same,Activity,[28],inactive
same,Activity,[29],inactive
same,Activity,[30],3.9
same,Activity,[31],inactive
